What all share (format): functional, organism-based
Assay [1] concerns Mus musculus. Put plainly: Compound was tested for cognitive activity by measuring retention for passive avoidance learning in mice at dose 0.32 mg/kg. Also noted: dose 0.32 mg/kg. The gist of the method:
(§1)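 Male CF-1 mice (19–21 g at shipment), 20 per dose group, each used once. Given ip an aqueous solution or methocel suspension 1 h before footshock training, with a saline group run alongside. Retention test: mouse placed on an outer shelf of the box; entering within 60 s scored as not retained. Value is percent retention. Days with control retention outside 65–75% were discarded.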

Assay [2] deals with Mus musculus. Put plainly: (§2) Compound was tested for cognitive activity by measuring retention for passive avoidance learning in mice at dose 0.63 mg/kg. Details: dose 0.63 mg/kg. The gist of the method: as §1
Assay [3] concerns Mus musculus. Put plainly: Retention for passive avoidance learning in mice at dose 2.5 mg/kg. Details: dose 2.5 mg/kg. Put shortly: (§3)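 Naive male CF-1 mice (19–21 g at shipment), 20 per dose, each used once. Dosed i.p. as an aqueous solution or methocel suspension 1 h before footshock training, with a saline group run in parallel. At the test, mice were placed on an outside shelf; entering the box within 60 s counted as no retention. Values are percent retention. A day was discarded unless controls scored 65–75%.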

For assay [4], the system named is Mus musculus. Briefly: Retention for passive avoidance learning in mice at dose 1.25 mg/kg. Also noted: dose 1.25 mg/kg. The gist of the method: as §3
For assay [5], the system named is Mus musculus. Briefly: Retention for passive avoidance learning in mice at dose 5 mg/kg. Details: dose 5 mg/kg. Put shortly: as §3
Assay [6] relates to Mus musculus. Briefly: Compound was tested for cognitive activity by measuring retention for passive avoidance learning in mice at dose 10 mg/kg. Details: dose 10 mg/kg. Put shortly: as §1
Assay [7] concerns Mus musculus. Briefly: Retention for passive avoidance learning in mice at dose 20 mg/kg. Details: dose 20 mg/kg. The gist of the method: as §3
Assay [8] concerns Mus musculus. Put plainly: Retention for passive avoidance learning in mice at dose 80 mg/kg. Details: dose 80 mg/kg. The gist of the method: as §3
Assay [9] concerns Mus musculus. Briefly: Retention for passive avoidance learning in mice at dose 5.0 mg/kg. Details: dose 5 mg/kg. Put shortly:
as §3

The test system of assay [10] is Mus musculus. Put plainly: Compound was tested for cognitive activity by measuring retention for passive avoidance learning in mice at dose 20 mg/kg. Also noted: dose 20 mg/kg. Put shortly:
as §3

Assay [11] concerns Mus musculus. Put plainly: Compound was tested for cognitive activity by measuring retention for passive avoidance learning in mice at dose 40 mg/kg. Also noted: dose 40 mg/kg. The gist of the method: as §3
Assay [12] has as its system Mus musculus. The assay is described as §2. Details: dose 0.63 mg/kg. The gist of the method: as §3
The source holds these as a separate data set.

In assay [13] the test system is Mus musculus. Put plainly: Compound was tested for cognitive activity by measuring retention for passive avoidance learning in mice at dose 0.15 mg/kg. Details: dose 0.15 mg/kg. The gist of the method: as §1
In assay [14] the test system is Mus musculus. Briefly: Compound was tested for cognitive activity by measuring retention for passive avoidance learning in mice at dose 1.25 mg/kg. Details: dose 1.25 mg/kg. The gist of the method: as §1
Assay [15] has as its system Mus musculus. Briefly: Compound was tested for cognitive activity by measuring retention for passive avoidance learning in mice at dose 20 mg/kg i. Also noted: dose 20 mg/kg. Put shortly: as §1

As for `O=C1C[C@@H]2OCC=C3CN4CC[C@]56c7ccccc7N1[C@H]5[C@H]2[C@H]3C[C@H]46`, the Retention in assay [1] stood at 70%; in assay [2], 75%.

On to `CN(C)CCCN1c2ccccc2Sc2ccc(Cl)cc21`, for which the Retention in [3] came to 70%; in assay [4], 70%; in [5], 20%.

Regarding `COC(=O)C(c1ccccc1)C1CCCCN1` (stereo unspecified), the Retention was found to be 65% in assay [6]; 50% in [3]; 50% in assay [4]; 87% in [7]; 90% in assay [5].

For the compound `O=[N+]([O-])c1ccccc1Oc1cccnc1`, the Retention is 50% in assay [8], 60% in [9] and 90% in [7].

`c1ccc(Sc2cccnc2)cc1`: the Retention in assay [8] worked out at 85%; in assay [9], 80%; in [7] it was 85%.

For `Brc1ccccc1Oc1cccnc1`, the values for the Retention in assay [10] and in [9] were 50% and 65%, respectively.

With `NC1=NC(=O)C(c2ccccc2)O1` (stereo unspecified), the Retention in assay [6] worked out at 70%; in assay [8] it was 77%; in assay [11] it was 83%; in assay [7], 83%; in assay [5], 30%.

Regarding `Cc1ncccc1Oc1ccccc1N`, the results for the Retention in assay [8], in [9] and in assay [7] were 40%, 65% and 45%, respectively.

With `Fc1cccc(Oc2cccnc2)c1`, the Retention came to 75% in assay [3]; 55% in assay [8]; 90% in assay [9]; 65% in assay [12]; 75% in [4]; 55% in assay [7].

As to `CN1C(=O)CN=C(c2ccccc2)c2cc(Cl)ccc21`, the Retention came to 40% in assay [3], 53% in assay [4] and 41% in assay [5].

Turning to `Clc1ccccc1Oc1cccnc1`, the Retention in assay [3] was 40%; in [8] it was 40%; in assay [9], 95%; in [12], 60%; in assay [4] it was 45%; in assay [7] it was 80%.

For `CN(C)CCCN1c2ccccc2CCc2ccccc21`, the Retention in [6] was found to be 80%; in [11], 72%; in assay [7] it was 77%; in [5] it was 65%.

Regarding `[O-][n+]1cccc(Oc2ccc[n+]([O-])c2)c1`, the Retention in assay [3] stood at 60%; in assay [8], 60%; in assay [9], 90%; in [12] it was 65%; in assay [4] it was 75%; in [7], 90%.

For the compound `COC(=O)c1cccc(Oc2cccnc2)c1`, the Retention in [8] came to 55%; in [9], 70%; in assay [7], 60%.

As for `Nc1ccccc1Oc1cccnc1`, the Retention in assay [3] came to 70%; in assay [8], 55%; in assay [9], 80%; in [7], 65%.

As to `c1cncc(Oc2cccnc2)c1`, the values for the Retention in [8], in assay [9] and in assay [7] were 55%, 85% and 100%, respectively.

As for `COc1ccc(Oc2cccnc2)cc1`, the Retention in assay [8] was 35%; in assay [9], 78%; in assay [7], 75%.

For `Clc1cccc(Oc2cccnc2)c1`, the Retention in assay [8] stood at 0%; in [9], 60%; in assay [7] it was 60%.

For the compound `COc1cccc(Oc2cccnc2)c1`, the Retention in assay [8] came out at 20%; in assay [9], 55%; in [7] it was 55%.

For the compound `Fc1ccc(Oc2cccnc2)cc1`, the Retention amounted to 85% in assay [3]; 50% in assay [8]; 95% in [9]; 35% in assay [12]; 60% in assay [4]; 80% in assay [7].

Consider `Cc1ncccc1Oc1ccccc1[N+](=O)[O-]`, for which the Retention in [3] amounted to 70%; in [8], 35%; in assay [9] it was 85%; in [4] it was 70%; in assay [7] it was 70%.

In the case of `Cn1c(=O)c2c(ncn2C)n(C)c1=O`, the Retention in assay [6] was found to be 3%; in assay [3], 37%; in assay [8], 0%; in assay [2], 70%; in assay [4] it was 87%; in [11] it was 3%. In assay [5], this compound returned a Retention of 37%.

For `CCOc1ccccc1Oc1cccnc1`, the Retention was found to be 65% in assay [8], 70% in assay [9] and 70% in assay [7].

As for `Fc1ccccc1Oc1cccnc1`, the Retention in assay [3] stood at 80%; in assay [8] it was 50%; in [9], 90%; in assay [12] it was 60%; in assay [4] it was 65%; in assay [7], 85%.

Consider `CC(N)Cc1ccccc1` (stereo unspecified), for which the Retention in [3] stood at 75%; in assay [4] it was 70%.

As to `O=c1[nH]c2ccccc2n1C1CCN(CCCC(c2ccc(F)cc2)c2ccc(F)cc2)CC1`, the Retention in assay [1] amounted to 40%; in assay [2], 27%; in assay [13] it was 43%.

As to `Clc1ccc(Oc2cccnc2)cc1`, the Retention in [3] is 70%; in assay [8], 65%; in assay [9], 80%; in assay [12], 55%; in assay [4] it was 65%; in assay [7], 30%.

Turning to `CN1[C@@H]2C[C@@H](OC(=O)[C@H](CO)c3ccccc3)C[C@H]1[C@@H]1O[C@@H]12`, the Retention in assay [1] stood at 65%; in assay [14], 35%; in assay [2] it was 30%; in [13], 65%.

Turning to `Brc1ccc(Oc2cccnc2)cc1`, the Retention was 70% in [3]; 85% in assay [8]; 90% in assay [9]; 75% in assay [12]; 75% in assay [4]; 70% in assay [7].

As for `[O-][n+]1cccc(Oc2cccnc2)c1`, the Retention in assay [3] stood at 65%; in [8] it was 85%; in assay [9], 85%; in [12] it was 60%; in assay [4], 45%; in assay [7], 85%.

`c1ccc(Oc2ccccn2)cc1`: the Retention in [8] was 30%; in [9] it was 65%; in assay [7] it was 50%.

On to `c1ccc(Oc2cccnc2)cc1`, for which the Retention in assay [3] was 90%; in assay [8] it was 35%; in [9] it was 100%; in [12], 65%; in assay [4], 90%; in assay [7] it was 70%.

Regarding `Cc1cncc(Oc2ccccc2)c1`, the Retention in assay [8] is 45%; in assay [9] it was 70%; in [7] it was 80%.

In the case of `O=C1NC(=O)C(c2ccccc2)(c2ccccc2)N1`, the Retention in [6] was found to be 43%; in [3] it was 75%; in assay [8], 15%; in assay [15], 55%; in assay [4] it was 85%; in [11], 50%. In addition, in assay [5], the Retention came to 90%.

For `[O-][n+]1cccc(Oc2ccccc2)c1`, the Retention in assay [8] was 0%; in [9] it was 40%; in [7], 20%.

As for `C=C(C)[C@@H]1[C@H]2OC(=O)[C@@H]1[C@]1(O)C[C@H]3OC34C(=O)O[C@H]2[C@@]41C.CC(C)(O)[C@@H]1[C@H]2OC(=O)[C@@H]1[C@]1(O)C[C@H]3OC34C(=O)O[C@H]2[C@@]41C` (stereo partly specified), the Retention in [3] is 80%; in assay [1], 65%; in assay [14], 90%; in assay [2] it was 80%; in [5] it was 70%.

As for `FC(F)(F)c1cccc(Oc2cccnc2)c1`, the Retention came out at 30% in [9] and 55% in assay [7].

As to `[Cl-].[Li+]`, the Retention in [6] was 31%; in [3], 70%; in assay [8] it was 38%; in assay [2], 60%; in assay [4], 84%; in [11], 23%. Moreover, the Retention in assay [5] turned out to be 0%.

With `Cc1ccncc1Oc1ccccc1`, the figures for the Retention in assay [8], in [9] and in assay [7] were 15%, 75% and 85%, respectively.

With `CCCC(C)C1(CC)C(=O)NC(=O)NC1=O` (stereo unspecified), the Retention in assay [3] worked out at 7%; in [2], 23%; in [4] it was 40%.

As to `c1ccc(Oc2ccncc2)cc1`, the Retention was found to be 0% in [8], 70% in assay [9] and 65% in [7].

Take `COc1cc2c(cc1OC)C1CC(=O)C(CC(C)C)CN1CC2` (stereo unspecified): the figures for the Retention in assay [3], in assay [4] and in assay [5] were 63%, 59% and 33%, respectively.

As for `CCC1(C)CC(=O)NC1=O` (stereo unspecified), the Retention in assay [6] turned out to be 63%; in assay [8] it was 95%; in assay [15], 90%; in [11], 70%.
